Results taken from ChEMBL document CHEMBL1800030, “Synthesis and biological evaluation of anilino substituted pyrimidine linked pyrrolobenzodiazepines as potential anticancer agents” (Bioorg Med Chem Lett, 2010).
pIC50: −log10 of the molar value. Activity calls are given as the source filed them.

How the values were obtained:
Nucleic Acid [1] = assay: Binding affinity to calf thymus DNA assessed as change in melting temperature at compound to DNA molar ratio of 1:5 at pH 7 after 18 hrs at 37 degC by thermal denaturation assay; assay type: nucleic-acid assay; conditions: Bos taurus
Nucleic Acid [2] = assay: Inhibition of BamH1-induced DNA cleavage activity in Escherichia coli pBR322 at 4 uM after 24 hrs by agarose gel electrophoresis; assay type: nucleic-acid assay
How it was run: (§1)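 pBR322 plasmid DNA was incubated with compound at 2–32 µM and then digested with BamHI. Restriction-digestion inhibition was judged against cut (BamHI, no compound) and uncut vector lanes.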

MCF7 = assay: Cytotoxicity against human MCF7 cells after 48 hrs by SRB assay; assay type: functional; conditions: MCF7, 48 h
How it was run: (§2)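 Cells from human breast, oral, ovary, colon, lung, prostate and cervix cancer lines were tested by sulforhodamine B assay. GI50 is 50% growth inhibition, given as mean ± SEM of three determinations. Activity cutoff was GI50 ≤10^-5 M. Adriamycin served as positive control.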

A2780 = assay: Cytotoxicity against human A2780 cells after 48 hrs by SRB assay; assay type: functional; conditions: A2780, 48 h; how it was run: as §2
KB = assay: Cytotoxicity against human KB cells after 48 hrs by SRB assay; assay type: functional; how it was run: as §2
PC-3 = assay: Cytotoxicity against human PC3 cells after 48 hrs by SRB assay; assay type: functional; conditions: PC-3, 48 h; how it was run: as §2
SiHa = assay: Cytotoxicity against human SiHa cells after 48 hrs by SRB assay; assay type: functional; how it was run: as §2
[3] = Cytotoxicity against human Gurav cells after 48 hrs by SRB assay; assay type: functional; how it was run: as §2
[4] = Cytotoxicity against human DWD cells after 48 hrs by SRB assay; assay type: functional; how it was run: as §2
COLO 205 = assay: Cytotoxicity against human COLO205 cells after 48 hrs by SRB assay; assay type: functional; conditions: COLO 205, 48 h; how it was run: as §2
HOP-62 = assay: Cytotoxicity against human HOP62 cells after 48 hrs by SRB assay; assay type: functional; conditions: HOP-62, 48 h; how it was run: as §2
ZR-75-1 = assay: Cytotoxicity against human ZR-75-1 cells after 48 hrs by SRB assay; assay type: functional; conditions: ZR-75-1, 48 h; how it was run: as §2
A549 = assay: Cytotoxicity against human A549 cells after 48 hrs by SRB assay; assay type: functional; conditions: A549, 48 h; how it was run: as §2
A-375 [5] = assay: Cytotoxicity against human A375 cells after 24 hrs by MTT assay; assay type: functional, cell-based; conditions: A-375, 24 h
How it was run: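 MTT proliferation assay on A375 cells, with the IC50 derived from it.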

A-375 [6] = assay: Cytotoxicity against human A375 cells assessed as cell viability at 4 uM after 24 hrs by real time cell analyzer; assay type: functional; conditions: A-375, 24 h, read-out: Activity
How it was run: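 A375 cell viability was measured after exposure to compound at 4 µM, with percent viability reported.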

A-375 [7] = assay: Cell cycle arrest in human A375 cells assessed as accumulation at G0/G1 phase at 4 uM after 24 hrs by propidium iodide staining based FACS analysis (reference value: 64.7 to 66.26%); assay type: functional
A-375 [8] = assay: Cell cycle arrest in human A375 cells assessed as accumulation at S phase at 4 uM after 24 hrs by propidium iodide staining based FACS analysis (reference value: 12.04 to 15.67%); assay type: functional
A-375 [9] = assay: Cell cycle arrest in human A375 cells assessed as accumulation at G2/M phase at 4 uM after 24 hrs by propidium iodide staining based FACS analysis (reference value: 17.65 to 23.26%); assay type: functional
A-375 [10] = assay: Induction of apoptosis in human A375 cells at 4 uM after 24 hrs by FACS analysis (reference value: 5.61%); assay type: functional
A-375 [11] = assay: Upregulation of p53 gene expression in human A375 cells at 4 uM after 24 hrs by Western blot analysis; assay type: functional, cell-based
How it was run: (§3)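 A375 cells were treated at 4 µM for 24 h, then p53 or cytosolic cytochrome c levels were measured by Western blot. β-Actin served as loading control. Controls were untreated cells and untreated cells plus DMSO.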

A-375 [12] = assay: Induction of mitochondrial dysfunction in human A375 cells assessed as increase in cytosolic cytochrome c level at 4 uM after 24 hrs by Western blot analysis; assay type: functional, cell-based; how it was run: as §3
A-375 [13] = assay: Induction of apoptosis in human A375 cells assessed as PARP cleavage at 4 uM after 24 hrs by Western blot analysis
Nucleic Acid [14] = assay: Inhibition of BamH1-induced DNA cleavage activity in Escherichia coli pBR322 at 16 uM after 24 hrs by agarose gel electrophoresis; assay type: nucleic-acid assay
How it was run: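 RED100 restriction-digestion assay: pBR322 vector DNA incubated with compound at 2, 4, 8, 16 and 32 µM, then digested with BamHI. Lanes are compared with uncut vector and with vector cut by BamHI without compound. DNA binding is read as inhibition of BamHI cleavage.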

Nucleic Acid [15] = assay: Inhibition of BamH1-induced DNA cleavage activity in Escherichia coli pBR322 at 8 uM after 24 hrs by agarose gel electrophoresis; assay type: nucleic-acid assay; how it was run: as §1

| Compound | ΔTm (Nucleic Acid [1]) | inhibition (Nucleic Acid [2]) | GI50 (MCF7) | GI50 (A2780) | GI50 (KB) | GI50 (PC-3) | GI50 (SiHa) | GI50 [3] | GI50 [4] | GI50 (COLO 205) | GI50 (HOP-62) | GI50 (ZR-75-1) | GI50 (A549) | pIC50 (A-375 [5]) | viability at 4 µM (A-375 [6]) | Activity (A-375 [7]) | Activity (A-375 [8]) | Activity (A-375 [9]) | Activity (A-375 [10]) | Activity (A-375 [11]) | also measured |
| --- | --- | --- | --- | --- | --- | --- | --- | --- | --- | --- | --- | --- | --- | --- | --- | --- | --- | --- | --- | --- | --- |
| COc1cc2c(cc1OCCCCC(=O)Nc1ccc(C)c(Nc3nccc(-c4cc(OC)c(OC)c(OC)c4)n3)c1)N=C[C@@H]1C[C@H](F)CN1C2=O | 2.5 °C | inactive | 160 nM | 180 nM | 170 nM | 170 nM | 1800 nM | 150 nM | 180 nM | 2100 nM | 120 nM | 2700 nM | 2500 nM | 5.25 | 64.9% | 76.76% | 17.19% | 6.04% | 36.15% | Active | Activity (A-375 [12]): Active; Activity (A-375 [13]): Active |
| COc1cc2c(cc1O)N=C[C@@H]1CCCN1C2=O | 0.7 °C |  | 170 nM | 140 nM | 170 nM | 200 nM | 170 nM | 160 nM |  | 110 nM | 150 nM |  | 160 nM |  |  |  |  |  |  |  | inhibition (Nucleic Acid [14]): Active |
| Cc1ccc(NC(=O)c2ccc(CBr)cc2)cc1Nc1nccc(-c2cccnc2)n1 |  |  |  |  |  |  |  |  |  |  |  |  |  |  |  | 68% | 11% | 21% |  |  |  |
| COc1cccc2c1C(=O)c1c(O)c3c(c(O)c1C2=O)C[C@@](O)(C(=O)CO)C[C@@H]3O[C@H]1C[C@H](N)[C@H](O)[C@H](C)O1 [DOXORUBICIN] |  |  | < 100 nM | < 100 nM | 110 nM | 170 nM | 2100 nM | 120 nM | < 100 nM | < 100 nM | 140 nM | 130 nM | 150 nM |  |  |  |  |  |  |  |  |
| COc1cc2c(cc1OCCCCC(=O)Nc1ccc(C)c(Nc3nccc(-c4cccnc4)n3)c1)N=C[C@@H]1CCCN1C2=O | 2.1 °C | inactive | 170 nM | 2400 nM | 180 nM | 2030 nM | 2200 nM | < 100 nM | 2500 nM | 2300 nM | 160 nM | 170 nM | 2300 nM | 5.26 | 72% | 80.98% | 13.98% | 6.47% | 41.59% | Active | Activity (A-375 [12]): Active; Activity (A-375 [13]): Active |
| COc1cc2c(cc1OCCCCC(=O)Nc1ccc(C)c(Nc3nccc(-c4cc(OC)c(OC)c(OC)c4)n3)c1)N=C[C@@H]1CCCN1C2=O | 1.4 °C |  | 2000 nM | 180 nM | 170 nM | 1800 nM | 1800 nM | 2000 nM | 1800 nM | 2300 nM | 2400 nM | 2600 nM | 2300 nM |  |  |  |  |  |  |  |  |
| COc1cc2c(cc1OCc1ccc(C(=O)Nc3ccc(C)c(Nc4nccc(-c5cccnc5)n4)c3)cc1)N=C[C@@H]1C[C@H](F)CN1C2=O | 7.1 °C | inactive | < 100 nM | 130 nM | 120 nM | 140 nM | 120 nM | 130 nM | 140 nM | < 100 nM | 150 nM | 150 nM | 160 nM | 6.80 | 33.7% | 98.44% | 0.2% | 0.16% | 83.86% | Active | inhibition (Nucleic Acid [15]): Active; Activity (A-375 [12]): Active; Activity (A-375 [13]): Active |
| COc1cc2c(cc1OCc1ccc(C(=O)Nc3ccc(C)c(Nc4nccc(-c5cccnc5)n4)c3)cc1)N=C[C@@H]1CCCN1C2=O | 6.8 °C | inactive | 140 nM | 130 nM | 140 nM | 150 nM | 170 nM | < 100 nM | 130 nM | 120 nM | 170 nM | 160 nM | 140 nM | 5.96 | 48% | 80.98% | 13.55% | 5.67% | 49.7% | Active | inhibition (Nucleic Acid [15]): Active; Activity (A-375 [12]): Active; Activity (A-375 [13]): Active |
